APJ antagonist: blocks the human apelin receptor APJ. P35414. CHO-K1 APJ beta-arrestin complementation, luminescence. inhibition, % at 20 µM. hit rate 0.32% among 330,000;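 active = inhibition above about 40% at 20 µM, limit read from the data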;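 note: cells challenged with 10 nM apelin-13 agonist together with compound; plate controls were apelin-13 plus DMSO wells for no effect and DMSO wells lacking apelin-13 for full effect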
CCR6 antagonist: CCR6 (human) receptor antagonism. P51684. CHO-K1 CCR6 PathHunter beta-arrestin, luminescence, CCL20-stimulated. inhibition, % at 20 µM. hit rate 0.49% among 340,000;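 active = compounds whose inhibition of the agonist-driven luminescence signal at 20 µM reaches about 50%, limit read from the data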;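 note: cells stimulated with CCL20 at 14 nM final; plate controls were DMSO with CCL20 for no effect and DMSO without agonist for full effect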
Target sequence (P51684 whole entry, looked up): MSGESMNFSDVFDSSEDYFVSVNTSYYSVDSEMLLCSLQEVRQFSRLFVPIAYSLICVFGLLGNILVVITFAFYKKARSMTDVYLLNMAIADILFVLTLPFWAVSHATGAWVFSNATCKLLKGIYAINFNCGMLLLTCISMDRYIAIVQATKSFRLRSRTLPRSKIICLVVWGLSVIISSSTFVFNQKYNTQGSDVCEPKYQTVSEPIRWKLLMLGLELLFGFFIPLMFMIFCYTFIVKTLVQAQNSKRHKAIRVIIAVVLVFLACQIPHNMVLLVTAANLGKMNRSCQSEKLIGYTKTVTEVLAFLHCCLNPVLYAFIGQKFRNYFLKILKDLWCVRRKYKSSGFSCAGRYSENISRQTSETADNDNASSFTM
EBI2 block: antagonists of human EBI2 receptor | EBI2 beta-arrestin recruitment, luminescence, 7a,25-OHC stimulated | P32249 | inhibition, % at 5 µM | AID 651636 | hit rate 0.81% among 360,000; in the data active = inhibition above about 38%;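 note: enzyme fragment complementation signal reports receptor beta-arrestin coupling in cells; 0% = agonist plus DMSO wells and 100% = wells without agonist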
APJ agonist: agonists of human APJ apelin receptor; P35414; CHO-K1 APJ PathHunter beta-arrestin, luminescence; 0% DMSO wells, 100% apelin; activation, % at 20 µM; hit rate 0.11% among 330,000; AID 2520;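 active = activation more than six SD over the plate average, tested at 20 µM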;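 note: 0% = DMSO alone and 100% = apelin-13 at 10 nM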
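Test system: CHO-K1 APJ beta-arrestin complementation cell line. Amount: cell density 1000 per well. Controls: DMSO negative, 10 nM Apelin-13 positive. Signal: luminescent beta-gal fragment complementation, chemiluminescent substrate. Read-out basis: agonist-driven arrestin binding to APJ. Timing: compound stimulation 90 min at 25 °C, detection 60 min.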
CXCR6 inh: CXCR6 (human) receptor inhibition. O00574. CHO-K1 PathHunter CXCR6 beta-arrestin, luminescence. inhibition, % at 20 µM. AID 602244. hit rate 0.36% among 360,000; in the data active = inhibition above about 34%, passing the limit was not always enough;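 note: antagonist mode with CXCL16 agonist at 10 nM final; 0% = 10 nM CXCL16 with DMSO and 100% = unstimulated wells without agonist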
Active calls of the source: *; / = no result shown. Most compounds without a hit are left out; they make up all but 1.5% or so of the library.

SMILES	APJ antagonist	CCR6 antagonist	EBI2 block	APJ agonist	CXCR6 inh
COc1ccc(NC(=O)c2cc(F)cc(F)c2)cc1Cl	11	0	-5	2	-1
CC1=CN2C(=N)/C(=C/c3ccc(Sc4ccc(Cl)cc4)o3)C(=O)N=C2S1	20	52*	3	-3	19
Cc1nc(SCc2nc3ccc(Cl)cc3[nH]2)c2oc3ccccc3c2n1	9	5	17	-3	2
CCOc1ccc(NC(=O)CN2CCN(CC(=O)Nc3ccc(Cl)c(C(F)(F)F)c3)CC2)cc1	-14	-4	43*	0	-11
CCOC(=S)SCC(=O)Nc1nc(-c2ccccc2)cs1	7	8	-10	0	8
Cc1cc(C)c2c(CN3CCCCCCC3)cc(=O)oc2c1	/	/	-1	/	3
COc1ccc(-c2coc3c(C(=O)NCc4cccs4)cccc23)c(C)c1	/	/	17	/	2
N=C1C=CC(=C(c2ccc(N)cc2)c2ccc(N)cc2)C=C1	/	51*	15	/	39
CSc1ncccc1C(=O)OCC(=O)c1cc2ccccc2o1	22	50*	4	-12	34
CCN(CC)c1ccc(/C=C2\CCC(/C=C(/C#N)C(=O)Nc3ccccc3F)=C2N2CCOCC2)cc1	/	102*	27	/	45*
CCN1CCN(C(=O)/C=C/c2ccc(C)o2)CC1	11	1	-3	-4	3
CN(C)Cc1cc(C(C)(C)c2ccccc2)ccc1O	/	15	-2	/	12
CN(C)c1ncc(C2=C(Cl)C(=O)C(N3CCCC3)=C(Cl)C2=O)s1	-20	91*	-9	8	14
CC(=O)c1sc2nc(-c3cccs3)ccc2c1N	-9	6	8	0	-6
O=C(c1ccc2c(c1)OCO2)N1CCN(c2ccc(C(F)(F)F)cn2)CC1	-6	11	-7	-2	-4
Cc1ccccc1Oc1ccc2c(c1)[C@@H]1C[C@H](N(C)C(=S)Nc3ccc(F)cc3)[C@H]([C@H](C)O)C(=O)N1CC2	/	/	-2	/	5
CC1(C)CCCC2(C)C(OCCO)=CC(=O)C=C12 (stereo unspecified)	/	/	-11	/	-5
CC(OC(=O)CCNS(=O)(=O)c1ccccc1)C(=O)Nc1ccc(S(=O)(=O)N2CCCCC2)cc1 (stereo unspecified)	/	6	2	/	-14
Cc1[nH]c2ccc(-c3nnc(SCC(=O)c4ccc(F)cc4)o3)cc2c1C	-3	2	11	4	3
COc1ccccc1OCC(=O)NC1CCCc2ccccc21 (stereo unspecified)	8	3	-4	-5	9
C/C(=N/Nc1cc(-c2ccccc2)nc(-c2ccccc2)n1)c1ccc(O)cc1	-18	-8	60*	-1	15
Cc1ccc(-c2csc3nc4c5ccccc5c(NCCCN(C)C)nn4c(=O)c23)cc1	14	21	-7	11*	1
CCOc1ccccc1N1C(=O)CC(Sc2n[nH]c(-c3ccccc3)n2)C1=O (stereo unspecified)	4	70*	-12	-2	-8
C/C(CCC12CC3CC(CC(C3)C1)C2)=N\NC(N)=S	5	57*	29	-4	21
CCN(CC)c1ccc(/C=C2\CCC(/C=C(\C#N)C(=O)Nc3ccccc3F)=C2N2CCOCC2)cc1	/	91*	19	/	29
SMILES	APJ antagonist	CCR6 antagonist	EBI2 block	APJ agonist	CXCR6 inh
CCCC(=O)NC1=C(Cl)C(=O)c2ccccc2C1=O	/	107*	-31	/	99*
Cc1ccc(C(=O)N2CCN(Cc3ccc4c(c3)OCO4)CC2)o1	-7	18	-4	2	-6
COc1cc(-c2cccc([C@H]3[C@@H]4C=CC[C@@H](C)[C@@H]4C(=O)N3Cc3ccccc3)c2)cc(OC)c1OC	/	33	32	/	27
CNC(=O)c1c(NC(=O)c2nc3ccccc3s2)sc2c1CCC2	39	/	10	-6	40*
C=CCn1c(N)c(C(=O)OC(C)(C)C)c2nc3ccccc3nc21	50*	19	1	-10	5
O=C1NC(=S)S/C1=C\C=C\c1ccc([N+](=O)[O-])o1	/	61*	4	/	33
CC(=O)N1CCc2cc(S(=O)(=O)CCC(=O)Nc3cc(C)cc(C)c3)ccc21	13	4	-6	-3	5
CCCC(=O)Nc1nnc(SCC(=O)Nc2ccc(OCC)cc2)s1	/	/	1	/	3
